S1P1 ag pot: S1P1 agonists and agonism potentiators, primary screen, cell-based, primary and confirmation screens, CRE-bla reporter; S1P1 CRE-bla cells, forskolin, beta-lactamase FRET, potentiator mode; S1P1 agonist co-added at EC20, 2 nM; 100% = saturating reference agonist, 0% = basal; activation, % at 9.5 µM; actives 0.57% (n = 56,000); AID 449, 2006;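 active means activation above a cutoff set at the mean activation of all tested compounds plus 3 SD, cut at about 54% in these data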;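 further: forskolin at 4 µM as EC80 and the EC20 agonist is SEW2871; 100% = SEW2871 at its EC100 plus forskolin at EC80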
M1 antagonist: antagonists of rat M1 muscarinic receptor. Muscarinic acetylcholine receptor M1 (Rattus norvegicus), P08482. B-score at 10 µM. CHO-M1 cells, Fluo-4 calcium, ACh EC80 antagonist mode; hits give low values. actives 3.4% (n = 64,000). AID 628, 2007;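 active means calcium fluorescence response, raw or row-and-column corrected B-score, differing from the plate sample mean either way at a set confidence level, mostly lower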
Jurkat tox 60K: cytotoxicity toward Jurkat T cells, primary screen, cytotoxicity control, cell-based, Jurkat E6.1, 60K MLSMR library | Jurkat E6.1 viability, ATP luminescence, 48 h | actives 1.2% (n = 56,000) | AID 463, 2006 | inhibition, % at 4 µM;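 active means inhibition above the mean inhibition of all tested compounds plus 3 SD, cut at about 28% in these data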
S1P3 ag: human S1P3 receptor agonists, primary screen, cell-based, primary and confirmation, NFAT-BLA reporter; Sphingosine 1-phosphate receptor 3 (Homo sapiens), Q99500; S1P3 NFAT-BLA reporter cells, agonism, FRET ratio; relative to 1 µM S1P, basal subtracted; activation, % at 4.5 µM; actives 0.1% (n = 60,000);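 active means activation above the screen-wide mean plus 3 SD, cut at about 4.5% in these data, passing the limit was not always enough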
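Measure – % activation relative to 1 µM S1P (100%), per plate · System – stable CHO line with human S1P3, Gα16, NFAT-BLA reporter · Timing – cells plated overnight, compound 4 h 37 °C, substrate 2 h RT · Technique – fluorescent BLA substrate, ex 405 nm, em 460/535 nm ratio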
M1 ag: M1 muscarinic receptor agonists, primary screen, CHO-M1 cells, Fluo-4 calcium, agonist mode | Fluo-4 calcium fluorescence; hits give high values | AID 626, 2007 | Muscarinic acetylcholine receptor M1 | B-score at 10 µM | actives 3% (n = 64,000);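 active means fluorescence rise, raw or as B-score row- and column-corrected plate score, outside the 99.7% band of its plate's samples, either direction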
JNK3 blocker: JNK3 kinase activity inhibitors, primary screen, biochemical, human, purified enzyme; AID 746, 2007; inhibition, % at 8 µM; actives 0.61% (n = 60,000); HTS; Mitogen-activated protein kinase 10 (Homo sapiens), P53779; in the data active means inhibition above about 17%;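 further: 0% = DMSO and 100% = reference inhibitor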
Target sequence (P53779 whole entry, looked up): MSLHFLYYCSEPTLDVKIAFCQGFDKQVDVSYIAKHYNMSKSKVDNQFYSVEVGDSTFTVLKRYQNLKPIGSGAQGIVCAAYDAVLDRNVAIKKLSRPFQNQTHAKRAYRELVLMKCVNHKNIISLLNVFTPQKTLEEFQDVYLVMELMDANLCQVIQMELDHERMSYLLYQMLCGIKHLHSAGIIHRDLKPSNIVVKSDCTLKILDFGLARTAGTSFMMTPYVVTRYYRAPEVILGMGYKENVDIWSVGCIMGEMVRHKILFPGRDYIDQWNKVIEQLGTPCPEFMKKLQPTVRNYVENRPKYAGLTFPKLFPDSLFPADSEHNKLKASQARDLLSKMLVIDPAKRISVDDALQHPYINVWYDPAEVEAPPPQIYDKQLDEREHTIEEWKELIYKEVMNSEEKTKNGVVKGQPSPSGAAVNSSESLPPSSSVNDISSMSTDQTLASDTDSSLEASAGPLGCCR
M1 antag conf: rat M1 muscarinic receptor antagonists, confirmation, CHO cells, Fluo-4 calcium, duplicate. shares compounds with M1 antagonist. ACh EC80 antagonism; hits give low values. calcium response (max-min fluorescence) at 10 µM. AID 677, 2007. actives 43% (n = 1,700);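 active means calcium response below the same-plate mean of wells given acetylcholine alone at its 80%-effect dose, minus 3 SD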;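 further: raw fluorescence intensity difference in arbitrary instrument units and not normalized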
mGluR4 antag: human mGluR4 response to M1 antagonist hits, M1 allosteric modulator project, cell-based, antagonist mode, secondary assay 1; shares compounds with M1 antagonist; CHO-mGluR4 calcium flux, Fluo-4 fluorescence, glutamate EC80; hits give low values; fluorescence response (max-min) at 10 µM; actives 0.9% (n = 1,700);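 active means fluorescence response below the plate's average for near-maximal glutamate wells, less 3 SD of those wells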;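 further: raw unnormalized fluorescence span taken in the window right after glutamate addition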
* marks the source's active call; other numbers are inactive results; . = not tested or not shown. The list is not random: actives were taken first. Their share in the collection is about 7.4%.

SMILES	S1P1 ag pot	M1 antagonist	Jurkat tox 60K	S1P3 ag	M1 ag	JNK3 blocker	M1 antag conf	mGluR4 antag
O=C(O)CN1C(=O)c2cccc(Oc3ccc(Cl)cc3)c2C1=O	.	0.809	6.9	0.3	-0.018	-4.8	.	.
CC(C)Cn1c(N)c(C(=O)COC(=O)c2cc(-c3ccco3)nc3ccccc23)c(=O)n(C)c1=O	-36.0	-0.0417	15.1	0.4	-0.0377	9.1	.	.
CC(C)CCn1c(NCCN(C)C)nc2c1c(=O)[nH]c(=O)n2C	13.7	-3.95*	-3.8	-0.4	0.0738	2.0	601	274
O=C(C1CCC1)N1CCc2cc(S(=O)(=O)NCC3COc4ccccc4O3)ccc21 (stereo not drawn)	50.4	0.603	1.0	-0.9	-0.738	3.2	.	.
O=C(Nc1cccc(S(=O)(=O)C(F)F)c1)c1ccc(Cl)c(S(=O)(=O)N2CCOCC2)c1	12.5	-2.24*	8.8	0.5	1.04	0.1	588	104*
Cc1nonc1NC(=O)c1ccc(Cl)c(S(=O)(=O)N2CCCCC2)c1	2.3	-1.04	0.9	-0.1	-1.27	3.9	.	.
O=C(Nn1c(C2CCC2)nc2ccccc2c1=O)C1CCC1	.	0.432	.	.	0.21	.	.	.
CCN1CCN(c2cc(C)c3cc(NC(=O)c4ccc5c(c4)OCO5)ccc3n2)CC1	-23.6	-2.64*	-1.3	-0.7	-0.0358	-4.9	502*	214
COC(=O)c1ccc(OCC(O)CN2CCC(C)CC2)cc1 (stereo not drawn)	-29.3	-3.52*	2.1	-1.1	0.939	5.7	527	275
CCN(CC)CCOc1cccc(C(C)C)c1	-12.8	-4.53*	-2.4	-0.2	-0.0289	1.4	294*	213
CCOc1ccc(Nc2nc(NCCN3CCOCC3)nc(OC)n2)cc1	.	0.0704	.	.	-0.63	.	.	.
CN1/C(=C\C(=O)c2cccs2)Sc2ccccc21	-2.9	-6.5*	7.6	0.6	-1.1	-6.9	545	179
CCOC(=O)Nc1ccc2c(c1)Sc1ccccc1N2C(=O)CCN1CCOCC1	-17.2	-3.48*	-8.9	1.0	1.44	-1.1	317*	257
CN1CCN(CCCNC(=O)Cn2ncc3c4ccccc4n(C)c3c2=O)CC1	-23.1	0.0141	-4.3	0.2	1.23	-1.7	.	.
CN1C(=O)NC(c2ccc(O)cc2)C(C(=O)c2cccs2)C1(O)C(F)(F)F (stereo not drawn)	-21.5	-3.35*	-4.6	0.1	-0.0407	-2.7	433	183
CCOC(=O)c1ccc(NC(=O)c2ccc(CN3CCOCC3)cc2)cc1	.	-7.29*	52.8*	-0.8	1.57	-0.6	418*	259
CCOC(=O)C1=C(CS(=O)(=O)c2ccc(F)c(C)c2)NC(=O)NC1c1ccc(O)c(O)c1 (stereo not drawn)	6.6	-1.04	-5.5	0.4	0.243	2.8	.	.
CCOC(=O)Nc1ccc2c(c1)N(C(=O)N1CCN(C)CC1)c1ccccc1S2	-14.9	-14.9*	1.4	0.8	0.0412	-4.6	14.4*	268
CCOC(=O)c1ccc(Oc2c(C)oc3c(CN4CCN(C)CC4)c(O)ccc3c2=O)cc1	-17.0	-4.39*	-3.2	0.6	-0.187	7.2	405*	250
Cc1ccc2oc(=O)c3cnn(CC(=O)Nc4ccccc4N4CCN(C)CC4)c3c2c1	1.9	-15.9*	-2.1	-0.8	0.0539	-5.4	252*	259
O=C(CCNS(=O)(=O)c1ccc(Br)s1)N1CCN(c2ccccc2)CC1	6.6	0.12	-1.7	0.4	-0.731	-3.9	.	.
O=C(CCC1CCCC1)N1CCN(C(=O)c2cccnc2)CC1	-5.4	0.0642	2.5	-0.4	-0.362	-3.5	.	.
CC(Oc1ccc(Cl)cc1Cl)C(=O)NCc1ccncc1 (stereo not drawn)	.	-2.43*	.	.	0.635	.	605	223
Nc1ncc(Br)cc1S(=O)(=O)NCCC(=O)N1CCN(c2ncccn2)CC1	-19.2	-2.93*	-5.3	-0.6	-0.638	-0.6	550	256
C=CCn1c(SCn2nnc3ccccc3c2=O)nc2scc(-c3cccs3)c2c1=O	-8.9	0.338	6.0	-0.8	-0.261	0.7	.	.
SMILES	S1P1 ag pot	M1 antagonist	Jurkat tox 60K	S1P3 ag	M1 ag	JNK3 blocker	M1 antag conf	mGluR4 antag
O=C(CCNS(=O)(=O)c1cccc2nsnc12)N1CCN(c2ccccn2)CC1	.	-1.98*	.	.	-0.304	.	41.9*	242
CC(=O)Nc1cccc(-c2nnc(SCc3ccccc3C#N)n2C)c1	-7.4	0.23	5.7	-0.3	2.01	-1.4	.	.
CCCNc1nc2c(c(=O)[nH]c(=O)n2C)n1CCC(C)C	-52.8	1.48	3.9	0.4	0.197	-2.7	.	.
COc1ccc(N(CC(O)Cn2nnc3ccccc32)S(=O)(=O)c2ccc(C)cc2)cc1 (stereo not drawn)	10.6	-0.793	-1.8	-0.4	-1.08	-0.3	.	.
CN1CCc2c(sc3c2C(=O)NC(c2cccs2)N3)C1 (stereo not drawn)	-7.9	-0.453	-7.4	-0.4	-0.746	3.9	.	.
CC(C)=CC1C(C(=O)Nc2ccc(Br)cn2)C1(C)C (stereo not drawn)	-12.1	-0.693	-2.9	-0.6	-0.00316	-2.7	.	.
O=C(O)CCCC(=O)NCCCCc1ccccc1	-12.8	-0.0977	0.2	-1.8	1.13	3.2	.	.
O=C(CN1CCCC(O)C1)N1c2ccccc2Sc2ccc(C(F)(F)F)cc21 (stereo not drawn)	-23.2	-10.6*	-3.0	-0.6	0.407	-4.5	16*	227
COc1cc(C)c(S(=O)(=O)n2ccc(C)n2)cc1C	.	-0.183	.	.	0.212	.	.	.
N#Cc1nc(COc2ccccc2F)oc1N1CCCCCC1	27.3	-1.88*	-2.3	-0.5	0.389	10.3	572	235
CCCCCCC1C(C#N)=C(N)OC2=C1C(=O)CCC2 (stereo not drawn)	1.9	-2.34*	-1.7	0.2	-0.3	-1.2	434*	236
Cc1ccc(S(=O)(=O)NC2=NCN(C3CCN(Cc4ccccc4)CC3)CN2)cc1	-28.7	-3.2*	3.0	-0.1	0.586	3.4	449	201
Cn1c(=O)c(=O)n(C)c2cc(S(=O)(=O)N3CCc4ccccc43)ccc21	18.4	0.228	-1.6	-1.4	-0.125	5.3	.	.

From PubChem BioAssay
